High-throughput results deposited in PubChem BioAssay by several laboratories.
Rows were chosen to be rich in hits. Some 2.9% of all compounds tested hit in one or more screens of this group.
Dynein transport – dynein cargo transport inhibition; 3617.4 mouse cells, GR-EGFP nuclear translocation imaging; test concentration mostly 20 µM; stimulated with dexamethasone, 1 µM; stronger effect = lower value; z-score, hits read low; hit rate 0.47% among 220,000;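 active = plate z-score of nuclear minus cytoplasmic receptor signal below a set negative limit, without overly bright fluorescence or cell loss, cut at about -3.5 in these data, passing the limit was not always enough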;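 note: z-score of nuclear minus cytoplasmic ring GR-EGFP intensity difference per well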
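Schedule: 48 h induction, then 1 h compound, then 30 min agonist, 37 °C. Buffer or medium: tetracycline-free induction medium containing charcoal-stripped FBS. Reagent: 1.0 µM final dexamethasone stimulus. Evaluation: nuclear versus cytoplasmic GR-EGFP signal, averaged per well. Signal: high-content fluorescence imaging after fixation.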
MEKK2mut PB1 HTS – signal of MEK5 binding to mutant human MEKK2 PB1 domain; bead flow cytometry, Alexa488-MEK5 binding to MEKK2 mutant; percent response, % at 10 µM; hit rate 0.35% among 290,000; in the data active = percent response above about 24%, passing the limit was not always enough
Beta2AR agonist – activates human beta-2 adrenergic receptor causing internalization | P07550 | hit rate 0.43% among 340,000 | response, % (test concentration not listed) | AID 504454 | Am2.2-beta2AR cells, FAP receptor internalization, flow cytometry;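 active = response above a set limit, near 3 SD of response in nonfluorescent compounds, cut at about 42% in these data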
ATG4B inh – ATG4B (human) cysteine protease inhibition | ATG4B cleavage of LC3-PLA2, NBD-HPC fluorescence, 1 h | inhibition, % at 8.33 µM | hit rate 0.51% among 340,000 | AID 504462; in the data active = inhibition above about 40%
MEKK2wt PB1 HTS – raises or lowers MEK5 binding to wildtype human MEKK2 PB1 domain | bead flow cytometry, Alexa488-MEK5 binding to MEKK2 WT; actives lie on both sides | AID 1531 | binding response (% of control), % at 10 µM | Q9Y2U5 | hit rate 1.1% among 290,000; in the data active = binding response below about 67% or above about 130%
MEKK3 PB1 HTS – raises or lowers MEK5 binding to the human MEKK3 PB1 domain; Q99759; bead-based flow cytometry, Alexa488-MEK5 binding to MEKK3; actives lie on both sides; 0 = blocked by unlabeled MEK5, 100 = vehicle; binding response (% of control), % at 10 µM; hit rate 1.4% among 290,000;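 active = binding response more than 3 SD above or below the average of its plate-row segment, actives on both sides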;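 note: Alexa488 bead fluorescence after subtracting the streptavidin-only scavenger bead signal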
Target sequence (Q99759 whole entry, looked up, the tested form may be a part): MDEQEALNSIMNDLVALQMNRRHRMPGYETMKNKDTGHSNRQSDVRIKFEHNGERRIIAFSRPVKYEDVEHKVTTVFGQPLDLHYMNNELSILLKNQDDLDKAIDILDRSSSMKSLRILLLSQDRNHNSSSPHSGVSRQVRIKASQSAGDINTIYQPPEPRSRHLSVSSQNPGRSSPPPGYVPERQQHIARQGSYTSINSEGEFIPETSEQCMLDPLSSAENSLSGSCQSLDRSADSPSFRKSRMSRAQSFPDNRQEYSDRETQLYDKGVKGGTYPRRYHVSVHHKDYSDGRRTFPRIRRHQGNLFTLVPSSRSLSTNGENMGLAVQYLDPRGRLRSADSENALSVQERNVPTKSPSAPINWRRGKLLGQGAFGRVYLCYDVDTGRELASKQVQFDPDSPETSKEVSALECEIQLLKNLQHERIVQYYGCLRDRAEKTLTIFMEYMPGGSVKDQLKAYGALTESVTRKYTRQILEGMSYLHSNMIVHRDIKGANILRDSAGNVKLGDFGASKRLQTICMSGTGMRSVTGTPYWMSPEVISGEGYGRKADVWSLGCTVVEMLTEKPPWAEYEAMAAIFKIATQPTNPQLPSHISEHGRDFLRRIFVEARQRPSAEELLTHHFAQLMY
MEKK2wt confirm – raises or lowers MEK5 binding to wildtype human MEKK2, retest. shares compounds with MEKK3 PB1 HTS. bead flow cytometry, Alexa488-MEK5 binding to MEKK2 WT; actives lie on both sides. binding response (% of control), % at 10 µM. hit rate 2.4% among 5,900. AID 1892; in the data active = binding response below about 16% or above about 210%; inactive = in between
MEKK2mut confirm – signal of MEK5 binding to mutant human MEKK2, retest; bead flow cytometry, Alexa488-MEK5 binding to MEKK2 mutant; hit rate 2% among 5,900; shares compounds with MEKK3 PB1 HTS; percent response, % at 10 µM; in the data active = percent response mostly above about 71%, no sharp cut-off; inactive = mostly below about 38%;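 note: higher means compound restores mutant binding toward wildtype level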
MEKK3 confirm – confirmation of inhibitors of MEK5 binding to human MEKK3; hit rate 1.8% among 5,900; binding response (% of control), % at 10 µM; bead flow cytometry, Alexa488-MEK5 binding to MEKK3; stronger effect = lower value; shares compounds with MEKK3 PB1 HTS; AID 1894;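 active = binding response below 72% of control, or above a set upper limit, though filed actives all read lower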
Each line names hits and unclear results; the compound was inactive in the other large screens (follow-up assays come after a bar, where shown); [ ] = another dose, or the depositor's remark.

CCN(CC)c1ccc(/C=N/Nc2nc3ccccc3[nH]2)c(O)c1	MEKK2mut PB1 HTS 31 | MEKK2wt confirm inactive | MEKK2mut confirm inactive | MEKK3 confirm inactive
O=C(C[C@@H]1C/C=C\CCCC(=O)OC[C@@H]2CCCN2C1=O)NCCO	none (no result: Dynein transport, MEKK2mut PB1 HTS, MEKK2wt PB1 HTS, MEKK3 PB1 HTS)
Cc1cc(NC(=O)c2sc(Nc3ccc(F)c(Cl)c3)nc2N)no1	none
Cn1cccc1C(=O)NC(=O)CSc1nnc(C2CC2)n1-c1ccccc1	MEKK3 PB1 HTS 127 | MEKK2wt confirm inactive | MEKK2mut confirm inactive | MEKK3 confirm inactive
Cc1nonc1C1CCCN1C(=O)c1cc(COc2ccc(F)cc2F)on1 (stereo unspecified)	none
Cc1ccc(N(CC(=O)NCCSc2nc3ccccc3s2)S(=O)(=O)c2ccccc2)c(C)c1	MEKK3 PB1 HTS 150 | MEKK2wt confirm inactive | MEKK2mut confirm inactive | MEKK3 confirm inactive
c1ccc(OCCOc2cccc3cccnc23)cc1	MEKK3 PB1 HTS 152 | MEKK2wt confirm inactive | MEKK2mut confirm inactive | MEKK3 confirm inactive
CCOC(=O)Cc1csc(NC(=O)/C=C/c2cccc(Br)c2)n1	MEKK2wt PB1 HTS 47[inhibitor], MEKK3 PB1 HTS 44[inhibitor] | MEKK2wt confirm inactive | MEKK2mut confirm inactive | MEKK3 confirm inactive
CCOC(=O)C(NC(=O)Nc1ccc(Cl)cn1)(Oc1ccc(F)cc1)C(F)(F)F (stereo unspecified)	MEKK3 PB1 HTS 152 | MEKK2wt confirm inactive | MEKK2mut confirm inactive | MEKK3 confirm inactive
CCc1ccc(C2=NN(CCC(=O)NC3CC3)C(=O)CC2)cc1	MEKK3 PB1 HTS 144.0 (no result: Beta2AR agonist, ATG4B inh) | MEKK2wt confirm inactive | MEKK2mut confirm inactive | MEKK3 confirm inactive
COc1nc(N(C)C)nc(-n2nnc(C(C)=O)c2C)n1	MEKK2wt PB1 HTS 1.0[inhibitor], MEKK3 PB1 HTS 2.0[inhibitor] | MEKK2wt confirm inactive | MEKK2mut confirm inactive | MEKK3 confirm inactive
c1ccc(Cc2ccc(OCCCNC3CCCC3)cc2)cc1	MEKK2wt PB1 HTS 138 (no result: Beta2AR agonist, ATG4B inh) | MEKK2wt confirm inactive | MEKK2mut confirm inactive | MEKK3 confirm inactive
O=C(COC(=O)/C=C/C(=O)N1CCN(c2ccccc2)CC1)NC(c1ccccc1)c1ccccc1	none
CCC1=Nc2cc(C(=O)NCCCN3CCN(C)CC3)ccc2Sc2ccccc21	none (no result: Dynein transport)
COc1cc(C(C)=O)ccc1COc1ccc(C(=O)OCC(N)=O)cc1OC	MEKK3 PB1 HTS 72[inhibitor] | MEKK2wt confirm inactive | MEKK2mut confirm inactive | MEKK3 confirm inactive
COc1ccc(CNCCC(c2ccc(F)cc2)c2ccc(OC(C)C)cc2)cc1OC (stereo unspecified)	none
CCc1sc(-c2c(C#N)c(N)nc3c2CCCCCC3)cc1[N+](=O)[O-]	MEKK2wt PB1 HTS 1.0[inhibitor], MEKK3 PB1 HTS 1.0[inhibitor] | MEKK2wt confirm inactive | MEKK2mut confirm inactive | MEKK3 confirm inactive
O=C(NCc1ccco1)c1ccc(=O)[nH]n1	MEKK3 PB1 HTS 82.0[inhibitor] | MEKK2wt confirm inactive | MEKK2mut confirm inactive | MEKK3 confirm inactive
CSc1cccc(CN2CCN(Cc3ccccc3)C(CCO)C2)c1 (stereo unspecified)	MEKK3 PB1 HTS 48.0[inhibitor] | MEKK2wt confirm inactive | MEKK2mut confirm inactive | MEKK3 confirm inactive
Cc1[nH]c(-c2ccccn2)nc(=S)c1Cl	none
CC(=O)C1=C(O)C(=O)N(c2ccc(Br)cn2)C1c1ccc(F)cc1 (stereo unspecified)	none
CCc1cc(=O)oc2cc(C)cc(OCC(=O)C(C)(C)C)c12	MEKK3 PB1 HTS 72.0[inhibitor] | MEKK2wt confirm inactive | MEKK2mut confirm inactive | MEKK3 confirm inactive
COc1cc(C(=O)N2CCN(Cc3ccc4c(c3)OCO4)CC2)cc(OC)c1OC	MEKK2mut PB1 HTS 28 (no result: Dynein transport) | MEKK2wt confirm inactive | MEKK2mut confirm inactive | MEKK3 confirm inactive
CC(C)(C)n1cnc2cc(NCc3ccc(Br)cc3)ccc21	MEKK2wt PB1 HTS 137 (no result: Dynein transport) | MEKK2wt confirm inactive | MEKK2mut confirm inactive | MEKK3 confirm inactive
O=C(CNc1ccccc1Cl)Nc1cc(S(=O)(=O)N2CCOCC2)ccc1Cl	none (no result: Dynein transport, MEKK2mut PB1 HTS, MEKK2wt PB1 HTS, MEKK3 PB1 HTS)
C/C(CC(=O)Nc1cccc(Cl)c1Cl)=N\NC(=O)C(=O)N1CCCC1	none (no result: Dynein transport)
CN(CC(=O)NCc1ccncc1)S(=O)(=O)c1ccc2ccccc2c1	MEKK3 PB1 HTS 129 | MEKK2wt confirm inactive | MEKK2mut confirm inactive | MEKK3 confirm inactive
COCCNC(=O)C(c1ccc(F)cc1)N(CCOC)C(=O)CCC(=O)Nc1ccccn1 (stereo unspecified)	none (no result: Dynein transport)
CCn1c(O)c(N=NC(=O)CNc2cccc(C)c2)c2ccccc21	MEKK3 PB1 HTS 148 | MEKK2wt confirm inactive | MEKK2mut confirm inactive | MEKK3 confirm inactive
O=c1c2ccccc2cnn1Cc1nnc(-c2cccs2)o1	none (no result: Dynein transport)
COc1ccc(CNC(=O)/C(C#N)=C2\N=C(NC(=O)c3cccs3)c3ccccc32)cc1	MEKK3 PB1 HTS 74[inhibitor] | MEKK2wt confirm inactive | MEKK2mut confirm inactive | MEKK3 confirm inactive
O=C1CCN(CC2CCCCC2)C=C1C(=O)c1ccccc1	none (no result: Dynein transport, MEKK2mut PB1 HTS, MEKK2wt PB1 HTS, MEKK3 PB1 HTS)
CC1(C)CC(NC(=O)c2ccc(Cl)c(Cl)c2)CC(C)(C)N1	none (no result: Dynein transport)
Cc1ccc(C)c(NC(=O)C2CCN(S(=O)(=O)c3ccc4c(c3)NC(=O)CO4)CC2)c1	none (no result: Dynein transport)
O=C(Nc1ccc(F)cc1)Nc1ccc(Cl)cn1	none
CC(C)(C)NC(=O)c1ccc2c(c1)C1C3CCC(C3)C1C(c1ccccc1)N2 (stereo unspecified)	MEKK3 PB1 HTS 198 | MEKK2wt confirm inactive | MEKK2mut confirm inactive | MEKK3 confirm inactive
COC(=O)c1ccc(C2c3c(oc4ccc(Cl)cc4c3=O)C(=O)N2CCN2CCOCC2)cc1 (stereo unspecified)	MEKK3 PB1 HTS 131 | MEKK2wt confirm inactive | MEKK2mut confirm inactive | MEKK3 confirm inactive
CCCCOC(=O)c1ccc(NC(=O)COC(=O)c2ccc3ncsc3c2)cc1	none (no result: Dynein transport, MEKK2mut PB1 HTS, MEKK2wt PB1 HTS, MEKK3 PB1 HTS)
CN(C)CCCN(C(=O)c1sc2ccccc2c1Cl)c1nc2ccc(F)cc2s1	MEKK2wt PB1 HTS 143 | MEKK2wt confirm inactive | MEKK2mut confirm inactive | MEKK3 confirm inactive
